Reference: ChEMBL document CHEMBL1126139 (J Med Chem, 1992)

What was measured:
[1] = biological target: T1, Glycine receptor subunit alpha-1 (Rattus norvegicus, UniProt P07727); test: Inhibitory concentration required to inhibit [3H]strychnine binding to […] of rat spinal cord membranes.
T1 sequence (P07727 whole entry): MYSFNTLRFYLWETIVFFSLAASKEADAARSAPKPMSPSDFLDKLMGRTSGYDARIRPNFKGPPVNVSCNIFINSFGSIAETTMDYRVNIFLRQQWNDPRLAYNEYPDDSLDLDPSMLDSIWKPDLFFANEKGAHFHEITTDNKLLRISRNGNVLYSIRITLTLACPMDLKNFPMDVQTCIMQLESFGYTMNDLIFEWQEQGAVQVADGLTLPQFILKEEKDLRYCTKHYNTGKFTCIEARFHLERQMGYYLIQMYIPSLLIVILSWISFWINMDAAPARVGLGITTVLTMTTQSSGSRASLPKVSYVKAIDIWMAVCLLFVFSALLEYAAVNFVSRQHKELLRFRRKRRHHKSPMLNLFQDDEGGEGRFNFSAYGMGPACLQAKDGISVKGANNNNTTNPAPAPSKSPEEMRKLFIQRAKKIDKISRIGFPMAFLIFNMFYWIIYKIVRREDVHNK

[2] = biological target: T1, Glycine receptor subunit alpha-1; test: Inhibitory concentration required to inhibit [3H]strychnine binding to […]
Procedure, shortened: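 [3H]Strychnine displacement; IC50 obtained by nonlinear curve fitting to a Langmuir isotherm.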

[3] = Ability to displace [3H]strychnine-sensitive glycine receptor binding to rat spinal cord membranes; at 100 uM
Mus musculus [4] = species on record: Mus musculus; test: Change in input resistance of cultured spinal cord neurons produced at a dose 100 uM tetrodotoxin; assay type: functional
Mus musculus [5] = species on record: Mus musculus; test: Change in input resistance of cultured spinal cord neurons produced at a dose 1 mM; assay type: functional
Mus musculus [6] = species on record: Mus musculus; test: Change in input resistance of cultured spinal cord neurons produced at a dose 1 mM+100 uM strychnine; assay type: functional
Mus musculus [7] = species on record: Mus musculus; test: Change in input resistance of cultured spinal cord neurons produced at a dose 1 mM+100 uM tetrodotoxin; assay type: functional
Mus musculus [8] = species on record: Mus musculus; test: Change in input resistance of cultured spinal cord neurons produced at a dose 100 uM; assay type: functional
Mus musculus [9] = species on record: Mus musculus; test: Change in input resistance of cultured spinal cord neurons produced at a dose 100 uM+100 uM bicuculline+3 uM tetrodotoxin; assay type: functional
Mus musculus [10] = species on record: Mus musculus; test: Change in input resistance of cultured spinal cord neurons produced at a dose 1 mM+100 uM bicuculline+3 uMtetrodotoxin; assay type: functional
Mus musculus [11] = species on record: Mus musculus; test: Change in input resistance of cultured spinal cord neurons produced at a dose 100 uM+100 uM tetrodotoxin; assay type: functional

C[C@@H](N)C(=O)O [D-ALANINE]
IC50 [1]: 90.9 µM

NCCC(=O)O [BETA-ALANINE]
IC50 [1]: 11.6 µM

O=C(O)C1CCN1 (stereo not given)
IC50 [2]: 399 µM

O=C(O)C1C=CCN1 (stereo not given)
IC50 [2]: 242 µM

O=C(O)c1cc[nH]c1
inhibition [3]: 46%

O=C(O)C1=CCNC1
Activity (Mus musculus [4]): 5.1%
Activity (Mus musculus [5]): 60.4%
IC50 [2]: 7.9 µM
Activity (Mus musculus [6]): 4.7%
Activity (Mus musculus [7]): 37.2%
Activity (Mus musculus [8]): 22.7%

O=C(O)[C@@H]1CCCN1 (stereo in doubt) [PROLINE]
IC50 [2]: 414 µM

O=C(O)C1CCNCC1 [ISONIPECOTIC ACID]
Activity (Mus musculus [5]): 73.6%
Activity (Mus musculus [9]): 3%
IC50 [2]: 94.1 µM
Activity (Mus musculus [10]): 0.1%
Activity (Mus musculus [8]): 19.2%

O=C(O)C1CNC1
Activity (Mus musculus [11]): 10.7%
Activity (Mus musculus [5]): 83.1%
IC50 [2]: 23.7 µM
Activity (Mus musculus [6]): 37.7%
Activity (Mus musculus [7]): 71.7%
Activity (Mus musculus [8]): 9.4%

O=C(O)[C@@H]1CCCN1 (stereo in doubt; 8) [PROLINE]
IC50 [2]: 17.2 µM

C[C@H](N)C(=O)O [ALANINE]
IC50 [2]: 198 µM
